pEC50: −log10 of the molar value.
What was measured:
DAT = DAT (Rattus norvegicus, UniProt P23977); experiment: Inhibition of [3H]dopamine reuptake at DAT in rat caudate synaptosomes; type: biochemical; conditions: for efficacy as inhibitor of reuptake at DAT: dose-response, Figure 1A; for pEC50: read-out: EC50, DAT uptake inhibition
NET = NET (Rattus norvegicus, UniProt Q63380); experiment: Inhibition of [3H]norepinephrine reuptake at NET in rat brain synaptosomes; type: biochemical; conditions: for efficacy as inhibitor of reuptake at NET: dose-response, Figure 1B
[1] = test system: intracranial self-stimulation (medial forebrain bundle); experiment: Intracranial self-stimulation; type: in vivo, rat; conditions: rats, i.p.
SERT = SERT (Rattus norvegicus, UniProt P31652); experiment: Inhibition of [3H]serotonin reuptake at SERT in rat brain synaptosomes; type: biochemical; conditions: 5 nM [3H]serotonin, data not shown
Outline: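 Synaptosomes prepared from rat whole brain minus caudate and cerebellum after CO2 euthanasia. Uptake began by adding tissue suspension to Krebs-phosphate buffer, pH 7.4, containing 0.05 mM pargyline, BSA, ascorbic acid, test compound and 5 nM [3H]serotonin. Unlabeled blockers of competing transporters were included. The assay ended by rapid vacuum filtration through GF/B filters, and retained radioactivity was measured by scintillation counting.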

[2] = test system: intracranial self-stimulation (medial forebrain bundle); conditions: rats; racemate, earlier report ref 15; cited from earlier work
[3] = ratio of reuptake inhibition potencies

Sequence of NET (Q63380 1-617): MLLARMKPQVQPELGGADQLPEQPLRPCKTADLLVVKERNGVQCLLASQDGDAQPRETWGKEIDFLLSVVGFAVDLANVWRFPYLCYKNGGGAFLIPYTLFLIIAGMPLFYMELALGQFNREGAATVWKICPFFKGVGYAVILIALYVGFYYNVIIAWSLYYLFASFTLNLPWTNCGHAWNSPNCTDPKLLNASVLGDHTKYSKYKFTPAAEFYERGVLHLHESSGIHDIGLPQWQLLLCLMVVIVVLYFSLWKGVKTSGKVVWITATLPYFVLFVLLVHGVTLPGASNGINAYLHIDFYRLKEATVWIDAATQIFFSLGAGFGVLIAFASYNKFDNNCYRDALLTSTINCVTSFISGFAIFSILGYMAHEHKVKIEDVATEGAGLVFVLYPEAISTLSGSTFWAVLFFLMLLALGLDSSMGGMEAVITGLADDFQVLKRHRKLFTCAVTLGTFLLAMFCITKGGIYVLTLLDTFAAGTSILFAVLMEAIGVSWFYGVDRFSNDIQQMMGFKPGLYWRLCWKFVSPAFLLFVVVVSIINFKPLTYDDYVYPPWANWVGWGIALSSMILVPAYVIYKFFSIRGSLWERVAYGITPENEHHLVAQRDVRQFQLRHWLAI
Sequence of DAT (P23977 whole entry): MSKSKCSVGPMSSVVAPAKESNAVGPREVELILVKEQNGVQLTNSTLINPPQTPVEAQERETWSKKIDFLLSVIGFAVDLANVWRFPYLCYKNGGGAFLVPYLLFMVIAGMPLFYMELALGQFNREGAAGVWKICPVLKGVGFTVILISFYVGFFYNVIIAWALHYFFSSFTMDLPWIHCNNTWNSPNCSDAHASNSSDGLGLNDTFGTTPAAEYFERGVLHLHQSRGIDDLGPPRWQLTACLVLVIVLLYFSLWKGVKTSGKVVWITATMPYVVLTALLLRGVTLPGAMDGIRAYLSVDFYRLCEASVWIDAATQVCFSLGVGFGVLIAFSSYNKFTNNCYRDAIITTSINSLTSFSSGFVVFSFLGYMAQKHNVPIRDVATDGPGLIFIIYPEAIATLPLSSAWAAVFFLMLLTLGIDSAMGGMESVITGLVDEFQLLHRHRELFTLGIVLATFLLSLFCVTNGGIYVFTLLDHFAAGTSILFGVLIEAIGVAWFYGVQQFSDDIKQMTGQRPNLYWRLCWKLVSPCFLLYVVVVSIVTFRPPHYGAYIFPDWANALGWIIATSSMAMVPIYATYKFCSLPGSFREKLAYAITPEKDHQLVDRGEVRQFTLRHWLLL
Sequence of SERT (P31652 whole entry): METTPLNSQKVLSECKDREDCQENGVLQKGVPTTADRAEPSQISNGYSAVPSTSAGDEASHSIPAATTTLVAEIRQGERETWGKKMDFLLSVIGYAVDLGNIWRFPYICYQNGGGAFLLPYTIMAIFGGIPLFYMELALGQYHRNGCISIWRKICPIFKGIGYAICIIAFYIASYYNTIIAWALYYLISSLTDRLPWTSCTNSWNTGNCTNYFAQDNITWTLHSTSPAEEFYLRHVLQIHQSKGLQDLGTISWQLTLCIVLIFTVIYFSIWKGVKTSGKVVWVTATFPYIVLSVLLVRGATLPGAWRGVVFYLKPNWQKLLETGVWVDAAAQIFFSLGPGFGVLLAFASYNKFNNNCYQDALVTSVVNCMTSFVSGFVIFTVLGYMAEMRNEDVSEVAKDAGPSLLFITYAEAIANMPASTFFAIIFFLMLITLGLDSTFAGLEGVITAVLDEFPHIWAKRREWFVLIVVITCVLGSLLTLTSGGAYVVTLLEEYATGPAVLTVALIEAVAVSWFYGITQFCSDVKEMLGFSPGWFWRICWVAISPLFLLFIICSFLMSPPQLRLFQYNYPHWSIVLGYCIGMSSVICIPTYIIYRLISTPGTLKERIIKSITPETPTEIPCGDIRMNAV

CCC[C@@H](C(=O)c1ccc2c(c1)OCO2)N1CCCC1.Cl [S(+)MDPV (3S), S(+)-Methylendioxypyrovalerone Hydrochloride]
efficacy as inhibitor of reuptake at DAT (DAT): fully efficacious | fold more potent as reuptake inhibitor than R(−)MDPV at DAT (DAT; [3]): approximately 200 fold | fold more potent than cocaine at DAT (DAT; [3]): 100 fold | pEC50 (DAT): 8.67 | potency relative to the racemate at DAT (DAT; reuptake inhibition): approximately twice as potent | efficacy as inhibitor of reuptake at NET (NET): fully efficacious | fold more potent as reuptake inhibitor than R(−)MDPV at NET (NET; [3]): ~80 fold | fold more potent than cocaine at NET (NET; [3]): 40 fold | potency relative to the racemate at NET (NET; reuptake inhibition): approximately twice as potent | effect on ICSS relative to vehicle, posthoc analysis ([1]; doses of 0.32 and 1.0 mg/kg, one-way ANOVA, Dunnett's posthoc): significantly facilitated ICSS | effect on ICSS frequency–rate curve (%MCR) ([1]; S(+)MDPV 0.32 mg/kg, R(−)MDPV 3.2 mg/kg, Figure 2B,C): leftward shift in the ICSS frequency–rate curve

CCCC(C(=O)c1ccc2c(c1)OCO2)N1CCCC1 (racemic) [(±)MDPV (3), methylenedioxypyrovalerone]
efficacy as inhibitor of reuptake at DAT (DAT): fully efficacious | pEC50 (DAT): 8.31 | efficacy as inhibitor of reuptake at NET (NET): fully efficacious | concentration up to which reuptake of [3H]serotonin at SERT was not inhibited (SERT): > 10 µM | doses producing significant facilitation of ICSS [2]: ≥ 0.32 mg/kg

CCC[C@H](C(=O)c1ccc2c(c1)OCO2)N1CCCC1.Cl [R(−)MDPV (3R), R(−)-Methylendioxypyrovalerone Hydrochloride]
pEC50 (DAT): 6.42 | dose without effect on ICSS relative to the lowest effective dose of S(+)MDPV ([1]; up to 10 mg/kg): > 100 fold
